Source: PubChem (several laboratories)
aDG glyco act: increases alpha dystroglycan glycosylation; 0.22% of 360,000 active; Pro5-aDG cells, alpha-DG glycosylation AlphaScreen (IIH6); 0% Pro5, 100% B10-LARGE cell signal; AID 624168; activation, % at 10 µM;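 active = activation of at least 8% versus controls, or a plate z-score of at least 8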;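 also: Pro5 are CHO cells carrying HIG-tagged alpha-DG that lacks glycosylation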
procasp7 counter: counter-screen: procaspase-7 (human) activation | P55210 | recombinant procaspase-7, Ac-DEVD-pNA absorbance 405 nm; D23A/D198A/D206A triple mutant, cannot self-cleave; scale: DMSO 0, 5 µM enzyme 100 | activation, % at 8.5 µM | 0.093% of 330,000 active;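 active = percent activation above the screen-wide mean plus 3 SD, cut at about 25% in these data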
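Detection: p-Nitroaniline absorbance at 405 nm, read at 0 and 120 min; system: Uncleavable procaspase-7 mutant enzyme; evaluation: % activation from two-timepoint absorbance difference, scaled to controls; times: 1 h enzyme–compound preincubation and 2 h substrate reaction, both 25 °C; buffer or medium: Zinc-free HEPES pH 7.4 with 300 mM NaCl, 0.01% Triton X-100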
procasp3 activ: activates human procaspase-3 | 0.11% of 330,000 active | activation, % at 8.5 µM | recombinant procaspase-3 D3A, Ac-DEVD-pNA absorbance 405 nm | P42574;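 active = activation above the mean of all tested compounds plus 3 SD, cut at about 21% in these data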
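Test system: Procaspase-3 D3A mutant, all three cleavage aspartates alanine | Dosing: Single dose, 8.5 µM nominal compound, 0.8% DMSO | Schedule: 1 h preincubation, 2 h reaction | Technique: 405 nm absorbance of p-nitroaniline, reads at 0 and 120 min | Repeats: One well per compound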
CaV13 ICDI inh: Disruptors of the CACNA1D IQ motif to Ca2+-dependent inactivation inhibitor domain association, primary screening, Förster resonance energy transfer in intact living …; HEK cells, CFP/YFP FRET ICDI-IQ, plate reader, 10 min; percent FRET-ratio fall versus neutral wells; inhibition, % at 12.3 µM; 0.098% of 340,000 active; AID 743397;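 active = mean replicate inhibition of at least 30% and at least 1% of replicates passing that level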
T cell modulator: modulates CD8 T cell binding to vesicles; 2C CD8+ T cell-vesicle binding, flow cytometry; active compounds read low; AID 2052; 0.068% of 330,000 active; response (vesicle binding), % at 7 µM;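 active = response, share of CD8 T cells binding vesicles, and their 90th percentile fluorescence all below set limits, cut at about 80% in these data, passing the limit was not always enough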;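 also: values below 100% mean blocked vesicle binding to the CD8+ T cells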
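Material: 2C TCR transgenic mouse naive CD8+ T cells, MACS-purified. Also added: QL9-charged Drosophila Ld/ICAM-1/B7-1 vesicles. Timing: binding 1.5 h at 37 °C. Measured by: high-throughput flow cytometry with anti-B7-1 and anti-CD8 staining. Read-out: percent CD8+ FL2 mean versus row control. Controls: Unloaded micro-vesicles (low), QL9 vesicles with 0.7% DMSO (high).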
GRK2 aptamer HTS: blocks RNA aptamer binding to human GRK2 | P25098 | bead flow cytometry, FAM-aptamer displacement from GRK2 | inhibition of aptamer binding, % at 10 µM | 0.59% of 330,000 active | AID 488847;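 active = inhibition of aptamer binding above 40%, roughly 3 SD of noise, on plates passing a quality check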;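 also: median bead fluorescence of bound FAM aptamer so fluorescent compounds give negative values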
Target sequence (P25098 whole entry, looked up): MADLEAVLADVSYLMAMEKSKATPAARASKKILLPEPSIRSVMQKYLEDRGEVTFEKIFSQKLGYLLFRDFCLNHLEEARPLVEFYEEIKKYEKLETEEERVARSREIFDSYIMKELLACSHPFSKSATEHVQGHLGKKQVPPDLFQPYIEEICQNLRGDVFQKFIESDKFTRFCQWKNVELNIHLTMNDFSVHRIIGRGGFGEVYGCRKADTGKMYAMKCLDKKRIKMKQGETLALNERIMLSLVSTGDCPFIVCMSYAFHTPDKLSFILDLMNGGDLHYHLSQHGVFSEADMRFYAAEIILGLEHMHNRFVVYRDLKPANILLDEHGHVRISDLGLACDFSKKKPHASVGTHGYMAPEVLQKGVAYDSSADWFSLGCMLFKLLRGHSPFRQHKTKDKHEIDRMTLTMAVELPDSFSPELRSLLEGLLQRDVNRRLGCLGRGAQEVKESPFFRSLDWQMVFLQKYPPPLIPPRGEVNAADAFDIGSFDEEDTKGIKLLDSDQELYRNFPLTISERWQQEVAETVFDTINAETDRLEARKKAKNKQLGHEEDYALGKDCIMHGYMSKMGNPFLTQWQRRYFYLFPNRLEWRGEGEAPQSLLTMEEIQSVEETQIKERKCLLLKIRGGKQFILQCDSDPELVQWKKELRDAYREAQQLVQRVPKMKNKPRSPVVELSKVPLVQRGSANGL
Of the large screens only hits and unclear results are named; the others gave an inactive call. The list is not random: actives were taken first. Their share in the collection is about 1.1%.

COC1=C(N)C(=O)c2nc(-c3nc(C(=O)O)c(C)c(-c4ccc(OC)c(OC)c4O)c3N)ccc2C1=O	GRK2 aptamer HTS 66 (no result: aDG glyco act, CaV13 ICDI inh)
O=C(NNC(=S)NC(=O)c1ccco1)c1ccc(F)cc1	T cell modulator 50 (no result: GRK2 aptamer HTS)
CCCCc1nnc(NC(=O)CN(C)S(=O)(=O)c2ccc(C)cc2)s1	none (no result: CaV13 ICDI inh)
Cc1ccc(S(=O)(=O)c2nc(S(C)(=O)=O)sc2N2CCOCC2)cc1	none
NC(=O)c1c(NC(=O)c2ccccc2)sc2c1CCN(Cc1ccccc1)C2	CaV13 ICDI inh active
CCCOc1ccc(C(=O)NNC(=S)NC(=O)c2ccco2)cc1	CaV13 ICDI inh 35
CN(Cc1ccccc1)C(=O)[C@@H]1CCCN1C(=O)[C@@H]1CCCN1C(=O)c1ccc(Cl)cc1	none (no result: procasp7 counter, procasp3 activ, T cell modulator, GRK2 aptamer HTS)
O=S(=O)(c1ccc(-c2nnc(SCc3ccccc3)o2)cc1)N1CCCC1	none
CCOC(=O)c1c(C)oc2c1C(=O)c1ccccc1C2=O	aDG glyco act 9.7
CCC1CSC(Nc2ccc(C(=O)/C=C/c3ccc(OC)c(OC)c3)cc2)=N1 (stereo not drawn)	GRK2 aptamer HTS 48
Cc1cc(C)nc(N2CCC(C(=O)NC3CCCc4ccccc43)CC2)n1 (stereo not drawn)	none
CCN(C(=O)Cc1c(C(=O)O)n(C)c2ccccc12)c1cc(OC)ccc1OC	none
CC(C)C(=O)Nc1sc2c(c1C(N)=O)CCN(Cc1ccccc1)C2	CaV13 ICDI inh active
CSc1ccccc1NC(=O)COC(=O)/C=C/c1ccco1	GRK2 aptamer HTS 41 (no result: CaV13 ICDI inh)
O=C(COC(=O)/C=C/c1ccco1)Nc1ncc(C(F)(F)F)cc1Cl	GRK2 aptamer HTS 52
COc1ccc(C(=O)NC(NC(=S)Nc2ccc(S(N)(=O)=O)cc2)C(Cl)(Cl)Cl)cc1 (stereo not drawn)	none
Cc1ccc(N2C(=O)C(Cl)=C(N3CCCCCC3)C2=O)c(C)c1	T cell modulator 0.0
COC(=O)c1cccc(NC(=O)c2cccc(-n3cnnn3)c2)c1	none (no result: procasp7 counter, procasp3 activ, T cell modulator, GRK2 aptamer HTS)
CCn1nc(C(=O)NCCc2ccc3c(c2)OCCO3)c2ccccc2c1=O	T cell modulator 47
Cc1cc(NC(=O)Cc2cn(Cc3ccccc3)c3ccccc23)ccc1Oc1cccnc1	none (no result: aDG glyco act, procasp7 counter, procasp3 activ, T cell modulator, GRK2 aptamer HTS)
O=C(C(=O)N1CCC(CNS(=O)(=O)c2ccc(C(F)(F)F)cc2)CC1)c1cccs1	none (no result: aDG glyco act, procasp7 counter, procasp3 activ, T cell modulator, GRK2 aptamer HTS)
COC(=O)c1ccc2nc(-c3ccc(Cl)cc3)c(Cc3ccccc3)n2c1	none (no result: aDG glyco act, procasp7 counter, procasp3 activ, T cell modulator, GRK2 aptamer HTS)
CN(C(=O)COC(=O)c1cccc(NS(=O)(=O)c2ccc(F)c(F)c2)c1)C1CCS(=O)(=O)C1 (stereo not drawn)	T cell modulator 19
CCC(=O)Nc1sc2c(c1C(N)=O)CCN(Cc1ccccc1)C2	CaV13 ICDI inh 48
CCCCNc1c(CC(C)C)nc2nc(C)cc(C)n12	none (no result: procasp7 counter, procasp3 activ, T cell modulator, GRK2 aptamer HTS)
Clc1cccc(CN2CCN(Cc3nc(CCc4ccccc4)no3)CC2)c1	CaV13 ICDI inh active
CCN1CCc2c(sc(NC(=O)Nc3ccc(Cl)c(Cl)c3)c2C(N)=O)C1	CaV13 ICDI inh 59
Cc1oc2c(c1C(=O)c1ccccc1)C(=O)C(=O)c1ccccc1-2	GRK2 aptamer HTS 58
COCC(=O)Nc1cc(C(=O)Nc2ccccc2)ccc1Cl	none (no result: aDG glyco act)
CCN(c1ccccc1)S(=O)(=O)c1ccc(OC)c(NC(=O)CN(C)C)c1	CaV13 ICDI inh active
C=C(C)C(=O)Nc1cccc(C2=NOC3(C2)C[C@@H](C(N)=O)N(C(=O)c2ccc(OC)cc2)C3)c1 (stereo partly drawn)	GRK2 aptamer HTS 95 (no result: CaV13 ICDI inh)
Nc1[nH]ncc1N=Nc1ccc(Cl)cc1	none
CCCN1CCCCC(NC(=O)c2cccs2)C1=O (stereo not drawn)	none (no result: aDG glyco act, procasp7 counter, procasp3 activ, T cell modulator, GRK2 aptamer HTS)
COC(=O)NNC(=O)COc1ccc(Br)c(C)c1	none
CC1(C)SC[C@H](C(=O)Nc2cccc(Cl)c2)N1C=O	T cell modulator 52
O=C(NS(=O)(=O)c1ccc(Cl)s1)c1ccccc1	CaV13 ICDI inh 46
